In brackets after ≈: the same amount, converted by molar mass.
Tested on: Mycobacterium tuberculosis
Assay: Antimycobacterial activity against Mycobacterium bovis BCG after 7 days by broth microdilution method
Assay type: functional
Details: variant bovis BCG, 168 h
How it was run: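 Strains were pre-grown in Middlebrook 7H11 with OADC. The microdilution assay ran in sealed 96-well plates at 37 °C and was read after 72 h for M. smegmatis mc²155 and after 7 days for M. bovis BCG.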

Row | Structure (SMILES) | MIC
1 | CCOC(=O)c1cn(C)c2c(ccc3c2nnn3Cc2ccccc2)c1=O | 64 µg/mL (≈ 177 µM)
2 | CCOC(=O)c1cn(CC)c2c(ccc3c2nnn3Cc2ccccc2)c1=O | > 128 µg/mL
3 | C=CCn1cc(C(=O)OCC)c(=O)c2ccc3c(nnn3Cc3ccccc3)c21 | 64 µg/mL (≈ 165 µM)
4 | CCCCn1cc(C(=O)OCC)c(=O)c2ccc3c(nnn3Cc3ccccc3)c21 | 64 µg/mL (≈ 158 µM)
5 | CCOC(=O)c1cn(C(C)(C)C)c2c(ccc3c2nnn3C)c1=O | 8 µg/mL (≈ 24.4 µM)
6 | C=C(C)Cn1cc(C(=O)OCC)c(=O)c2ccc3c(nnn3C)c21 | > 128 µg/mL
7 | CCOC(=O)c1cn(CC2CC2)c2c(ccc3c2nnn3C)c1=O | 64 µg/mL (≈ 196 µM)
8 | CCOC(=O)c1cn(CC2CCC2)c2c(ccc3c2nnn3C)c1=O | 64 µg/mL (≈ 188 µM)
9 | Cn1cc(C(=O)O)c(=O)c2ccc3c(nnn3Cc3ccccc3)c21 | 4 µg/mL (≈ 12 µM)
10 | CCn1cc(C(=O)O)c(=O)c2ccc3c(nnn3Cc3ccccc3)c21 | 16 µg/mL (≈ 45.9 µM)
11 | C=CCn1cc(C(=O)O)c(=O)c2ccc3c(nnn3Cc3ccccc3)c21 | 8 µg/mL (≈ 22.2 µM)
12 | CCCCn1cc(C(=O)O)c(=O)c2ccc3c(nnn3Cc3ccccc3)c21 | 64 µg/mL (≈ 170 µM)
13 | Cn1nnc2c3c(ccc21)c(=O)c(C(=O)O)cn3C(C)(C)C | 16 µg/mL (≈ 53.3 µM)
14 | C=C(C)Cn1cc(C(=O)O)c(=O)c2ccc3c(nnn3C)c21 | 32 µg/mL (≈ 107 µM)
15 | Cn1nnc2c3c(ccc21)c(=O)c(C(=O)O)cn3CC1CC1 | 16 µg/mL (≈ 53.6 µM)
16 | Cn1nnc2c3c(ccc21)c(=O)c(C(=O)O)cn3CC1CCC1 | 16 µg/mL (≈ 51.2 µM)
17 | Cn1cc(C(=O)O)c(=O)c2ccc3c(nnn3C)c21 | 4 µg/mL (≈ 15.5 µM)
18 | O=C(O)c1cn(C2CC2)c2cc(N3CCNCC3)c(F)cc2c1=O [CIPROFLOXACIN] | 0.25 µg/mL (≈ 0.754 µM)
19 | CC[C@@H](CO)NCCN[C@@H](CC)CO [ETHAMBUTOL] | 2 µg/mL (≈ 9.79 µM)
